Activity calls are given as the source filed them. The calls are words filed in the database; no cut-off is given here.
Experiments:
[1] = Inhibition of X4-tropic HIV-1 LAI Vif infected in MT4 cells assessed as inhibition of viral replication incubated for 10 to 15 days measured on every other day by reverse transcriptase assay; conditions: Human immunodeficiency virus 1, LAI
[2] = Inhibition of X4-tropic HIV-1 LAI Vif infected in CEM cells assessed as inhibition of viral replication incubated for 14 to 21 days measured on every other day by reverse transcriptase assay; assay type: cell-based; conditions: Human immunodeficiency virus 1, LAI, CCRF-CEM
[3] = (§1) Inhibition of X4-tropic HIV-1 LAI Vif infected in MT4 cells assessed as inhibition of viral replication incubated for 10 to 15 days measured on every second day by reverse transcriptase assay by reverse transcriptase assay; assay type: cell-based, Human immunodeficiency virus 1
Summary of the method: (§2)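 Cells (2 x 10⁵/well) were pretreated overnight with 1 to 50 µM compound in RPMI with 10% FBS, then infected with X4-tropic HIV-1 LAI. Cultures were kept ± compound for 10-15 days. Every second day, 1/3 of supernatant was replaced with compound-containing medium, and RT activity was measured in supernatant. RN-18 served as positive control and untreated cells as negative control. There were ≥3 repeats; IC50 was calculated.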

[4] = test system: Human immunodeficiency virus 1; assay: Inhibition of HIV-1 GFP tagged Vif expressed in 293FT cells co-expressing HA-tagged A3G assessed as upregulation of HA-A3G expression at 50 uM incubated for 16 hrs by immunoblotting assay; assay type: cell-based
Summary of the method: (§3)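 293FT cells co-expressing HA-tagged A3G with GFP-tagged Vif or ΔVif were grown for 16 h with antagonist at 50 µM or without compound. Extracts were immunoblotted with anti-HA (A3G), anti-GFP (Vif) and anti-GAPDH antibodies. A3G and Vif levels were compared with untreated Vif-expressing cells. RN-18 served as positive control and choline chloride as a further control.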

[5] = test system: Human immunodeficiency virus 1; assay: Inhibition of HIV-1 GFP tagged Vif expressed in 293FT cells co-expressing HA-tagged A3G assessed as downregulation of GFP-Vif expression at 50 uM incubated for 16 hrs by immunoblotting assay; assay type: cell-based
Summary of the method: as §3

[6] = (§4) Inhibition of X4 tropic HIV-1 LAI Vif infected in H9 cells assessed as inhibition of viral replication incubated for 10 to 15 days measured on every second day by reverse transcriptase assay; assay type: cell-based, Human immunodeficiency virus 1
Summary of the method: as §2

MT4 = assay: as §1; assay type: cell-based; conditions: Human immunodeficiency virus 1
Summary of the method: as §2

H9 = assay: as §4; assay type: cell-based; conditions: Human immunodeficiency virus 1
Summary of the method: as §2

[7] = Kinetic solubility at pH 5.0 by UV spectroscopic analysis; assay type: physicochemical; conditions: buffer
[8] = Permeability across synthetic membrane at pH 5.0 by PAMPA assay; assay type: ADME
[9] = Permeability across synthetic membrane at pH 6.2 by PAMPA assay; assay type: ADME
[10] = Kinetic solubility at pH 6.2 by UV spectroscopic analysis; assay type: physicochemical; conditions: buffer
[11] = Permeability across synthetic membrane at pH 7.4 by PAMPA assay; assay type: ADME
[12] = Kinetic solubility at pH 7.2 by UV spectroscopic analysis; assay type: physicochemical; conditions: buffer
Plasma [13] = assay: Plasma protein binding in human; assay type: ADME, cell-free
[14] = Cytotoxicity against human Fa2N-4 cells upto 50 uM by luminescence ATP detection assay; assay type: cell-based
Plasma [15] = assay: Metabolic stability in human plasma; assay type: ADME, cell-free
Liver microsomes = assay: Metabolic stability in human liver microsomes; assay type: ADME, Microsome
[16] = Human immunodeficiency virus 1, LAI, H9, read-out: IC50

| Structure (SMILES) | IC50 ([3]; mt4) | HA-A3G upregulation (active/not active) [4] | GFP-Vif downregulation activity call [5] | IC50 [6, 16] | further results |
| --- | --- | --- | --- | --- | --- |
| COc1ccccc1NC(=O)c1ccccc1Sc1ccc([N+](=O)[O-])cc1 | Not Active | Active | Active | 6 µM | IC50 [1]: > 100 µM; IC50 [2]: 4.5 µM |
| COc1ccccc1NC(=O)c1ccccc1Sc1ccc(C(=O)[O-])cc1.C[N+](C)(C)CCO | Not Active |  |  | 1 µM | inhibition (MT4): inactive; inhibition (H9): inactive |
| CS(=O)(=O)Oc1ccccc1NC(=O)c1ccccc1Sc1ccc([N+](=O)[O-])cc1 | Not Active |  |  | 5.6 µM |  |
| O=C(Nc1ccccc1I)c1ccccc1Sc1ccc([N+](=O)[O-])cc1 | Not Active |  |  | 4.3 µM |  |
| COc1ccccc1NC(=O)c1ccccc1S(=O)(=O)c1ccc(C(=O)[O-])cc1.C[N+](C)(C)CCO | Not Active | inactive | inactive | 10 µM | Kinetic_solubility [7]: soluble; permeability [8]: permeable; permeability [9]: impermeable; Kinetic_solubility [10]: soluble; permeability [11]: impermeable; Kinetic_solubility [12]: soluble; PPB (Plasma [13]): Active; Activity [14]: Non-toxic; Stability (Plasma [15]): Stable; Stability (Liver microsomes): Stable |
| COc1ccccc1NC(=O)c1ccccc1Cl |  | inactive | inactive |  | IC50 ([3]; Human immunodeficiency virus 1, LAI, MT4, read-out: IC50): > 50 µM; IC50 ([6]; h9): Not Active |
| COc1ccccc1NC(=O)c1ccc(C)nc1Sc1ccc([N+](=O)[O-])cc1 | Not Active | Active | Active | 1.5 µM |  |
| COc1ccccc1NC(=O)c1cccnc1Sc1ccc([N+](=O)[O-])cc1 | Not Active |  |  | 10 µM |  |
| COC(=O)c1ccc(NC(=O)c2ccccc2Sc2ccc([N+](=O)[O-])cc2)c(OC)c1 | Not Active |  |  | 10 µM |  |
| COc1ccccc1NC(=O)c1ccc(Sc2ccc([N+](=O)[O-])cc2)cc1Cl | Not Active | Active | Active | 2.5 µM |  |
| COc1ccccc1NC(=O)c1ccccc1S(=O)(=O)c1ccc([N+](=O)[O-])cc1 | Not Active | Active | Active | 1.1 µM |  |
| COC(=O)c1ccc(Sc2ccccc2C(=O)Nc2ccccc2OC)cc1 |  |  |  |  | inhibition (MT4): inactive; inhibition (H9): inactive |
